Screening results from PubChem.
Rows were chosen to be rich in hits. Some 2.1% of all compounds tested hit in one or more screens of this group.
MC4R antagonist – human MC4R antagonism in cAMP assay; P32245; MC4R-expressing cells, MTII-stimulated cAMP, LANCE TR-FRET; inhibition, % at 6.5 µM; hit rate 0.48% among 360,000; AID 540295;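 active = inhibition above its plate's cutoff, the mean of tested wells on that plate plus 3 SD, cut at about 29% in these data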;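 also: 0% = Melanotan II alone and 100% = Melanotan II plus saturating MCL0020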
Target sequence (P32245 whole entry, looked up): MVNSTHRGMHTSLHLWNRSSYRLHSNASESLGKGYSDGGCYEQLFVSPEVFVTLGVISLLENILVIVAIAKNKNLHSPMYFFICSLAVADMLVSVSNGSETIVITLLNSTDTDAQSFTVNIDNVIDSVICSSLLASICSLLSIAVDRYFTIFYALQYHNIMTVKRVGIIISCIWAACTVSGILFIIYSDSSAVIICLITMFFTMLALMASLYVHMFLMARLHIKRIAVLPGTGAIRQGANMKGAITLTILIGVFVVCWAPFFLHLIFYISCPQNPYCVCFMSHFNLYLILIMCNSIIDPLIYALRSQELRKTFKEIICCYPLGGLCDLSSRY
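material = U2OS cells stably expressing human melanocortin 4 receptor (MC4R) | also added = Melanotan II challenge | dosing = single nominal compound dose of 6.5 µM | detection = TR-FRET with Eu-cAMP and labeled anti-cAMP, 671 nm | replication = singlicate | timing = compound 30 min, challenge 1 h, detection 1 h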
NOD2 RIPK2 PPI – blocks binding of human NOD2 to RIPK2 | O43353 | CHO BLA complementation NOD2-RIPK2, CCF4 ratio | inhibition, % at 4.98 µM | hit rate 0.38% among 360,000 | AID 624267; in the data active = inhibition above about 21%;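 also: 0% = vehicle only and 100% = reference blocker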
MIN6 prolif – inducers of beta-cell replication in MIN6 cells; MIN6 cells proliferation, ATPlite luminescence, 48 h; cells starved in 0.2% serum; 100% = growth in 10% serum; hit rate 0.29% among 330,000; proliferation, % at 10 µM;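 active = compounds whose signal lies at least 3.5 SD above the mean of all wells on their plate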;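 also: 0% = DMSO-treated cells in low-serum medium and 100% = 10% serum control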
MC4R barr agon – activates human MC4R beta-arrestin recruitment; activation, % at 8.9 µM; hit rate 0.98% among 360,000; P32245; AID 540308; U2OS MC4R beta-arrestin complementation, luminescence; percent of melanotan II response, DMSO zero;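 active = activation above a per-plate cutoff, the mean activation of sample wells on that plate plus 3 SD, cut at about 8% in these data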
TLR9-MyD88 block – blocks human TLR9 binding to MyD88. hit rate 0.21% among 340,000. inhibition, % at 4.98 µM. CHO BLA complementation TLR9-MyD88, CCF4 FRET ratio;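 active = inhibition above the mean over all tested compounds plus 3 SD, cut at about 21% in these data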;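 also: 0% = DMSO only wells and 100% = clavulanate BLA inhibitor control wells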
TLR4 MyD88 comp – TLR4-MyD88 interaction inhibition in cells; O00206+Q99836; HeLa CL3-4 TLR4/MyD88 BLA complementation, FRET ratio; inhibition, % at 8.4 µM; hit rate 0.18% among 200,000; AID 861; in the data active = inhibition above about 25%;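 also: 0% = vehicle and 100% = reference inhibitor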
TLR4-MyD88 conf – TLR4-MyD88 interaction inhibition confirmed; HeLa CL3-4 BLA complementation, CCF4 FRET ratio; shares compounds with TLR4 MyD88 comp; AID 941; inhibition, % at 8.4 µM; hit rate 50% among 350;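 active = mean inhibition across three repeat runs above about 25% carried over from the earlier screen, limit read from the data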;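 also: plate controls were DMSO only for no effect and clavulanic acid blocking BLA at full dose for full effect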
BLA inhibitor ct – beta-lactamase inhibition flagged in TLR4-MyD88 counter-screen. shares compounds with TLR4 MyD88 comp. HeLa BLA reporter, CCF4 FRET ratio. inhibition, % at 8.4 µM. hit rate 63% among 350. AID 1237;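 active = mean inhibition over three repeats above about 26% taken from the earlier screen, limit read from the data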;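 also: HeLa cells stably expressing beta-lactamase reporter as counterscreen for TLR4-MyD88 inhibitors; 0% = DMSO and 100% = clavulanic acid full inhibition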
TLR9-MyD88 cf – confirmation of human TLR9-MyD88 binding inhibitors; shares compounds with TLR9-MyD88 block; CHO TLR9/MyD88 BLA complementation, CCF4 FRET ratio; inhibition, % at 4.98 µM; hit rate 51% among 680; AID 540250;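 active = mean inhibition across three repeats above about 21% taken from the earlier screen, limit read from the data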;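 also: blue over green emission ratio reports constitutive TLR9 MyD88 association via BLA complementation; 0% = DMSO vehicle wells and 100% = clavulanate BLA inhibitor wells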
BLA counter-1 – counter-screen for TLR9-MyD88 inhibitors: non-selective beta-lactamase inhibitors; shares compounds with TLR9-MyD88 block; CHO-BLA cells, CCF4 FRET ratio, BLA reporter; inhibition, % at 4.98 µM; hit rate 7% among 680; AID 540251;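 active = mean inhibition above a 50% cutoff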;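 also: counterscreen of TLR9-MyD88 hits on CMV-driven BLA in CHO-K1 cells; 0% = DMSO alone and 100% = clavulanate blocking BLA; higher means less blue over green ratio so more BLA blockade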
TLR9 CHO tox – counter-screen for TLR9-MyD88 inhibitors: cytotoxicity in CHO cells; shares compounds with TLR9-MyD88 block; luminescence; inhibition, % at 4.98 µM; hit rate 39% among 680; AID 588336; in the data active = inhibition above about 11%
U2OS cAMP counter – nonselective cAMP signaling inhibitor, MC4R antagonist counter-screen; shares compounds with MC4R antagonist; hit rate 26% among 1,600; AID 602193; inhibition, % at 6.5 µM; parental U2OS, forskolin cAMP, LANCE TR-FRET;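 active = mean inhibition over triplicates above the low-control well mean plus 3 SD, set per campaign, cut at about 13% in these data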;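 also: signal is single emission at 671 nm which falls as cellular cAMP rises; 0% = forskolin-stimulated wells and 100% = buffer without forskolin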
MC4R antag conf – human MC4R cAMP antagonism confirmation. shares compounds with MC4R antagonist. MC4R-expressing cells, MTII-stimulated cAMP, TR-FRET. inhibition, % at 6.5 µM. hit rate 27% among 1,600. AID 602195; in the data active = inhibition above about 29%;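 also: 0% = agonist stimulated wells alone and 100% = agonist stimulated wells plus saturating reference antagonist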
MC4R barr ag – human MC4R beta-arrestin agonism confirmation; shares compounds with MC4R barr agon; U2OS MC4R beta-arrestin recruitment, luminescence; scaled DMSO 0%, Melanotan II 100%; hit rate 31% among 2,400; activation, % at 8.9 µM; AID 602192;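 active = mean activation across replicates above the hit cutoff set in the earlier primary screen, cut at about 8% in these data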
MOR DOR agonist – activates mu-delta opioid heterodimer, MC4R agonist counter-screen. U2OS PathHunter beta-arrestin, beta-gal luminescence; percent of deltorphin B response, DMSO zero. AID 602194. shares compounds with MC4R barr agon. hit rate 5.8% among 2,400. activation, % at 9.2 µM;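 active = mean activation across replicates exceeds the hit threshold derived in the earlier primary screen, cut at about 18% in these data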;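 also: 100% = deltorphin B at 0.9 µM final and 0% = DMSO alone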
NOD2 RIPK2 conf – NOD2-RIPK2 interaction inhibition confirmed. shares compounds with NOD2 RIPK2 PPI. CHO cells, NOD2-RIPK2 BLA complementation, CCF4 FRET. inhibition, % at 4.98 µM. hit rate 70% among 1,200. AID 624370;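 active = mean inhibition across replicates above a set limit taken from the earlier primary screen, cut at about 21% in these data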;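 also: 0% = DMSO-only wells and the high end = clavulanate BLA-blocked wells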
BLA counter-2 – counter-screen for NOD2-RIPK2 interaction inhibitors: BLA reporter | inhibition, % at 4.98 µM | shares compounds with NOD2 RIPK2 PPI | AID 624371 | CHO BLA reporter, CCF4 FRET ratio, counterscreen | hit rate 57% among 1,200;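 active = mean inhibition above the low-control mean inhibition plus three low-control SD, cut at about 11% in these data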;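 also: 0% = DMSO only wells and 100% = clavulanate high control wells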
* = called active by the depositor; / = not tested or not shown.

SMILES	MC4R antagonist	NOD2 RIPK2 PPI	MIN6 prolif	MC4R barr agon	TLR9-MyD88 block	TLR4 MyD88 comp	TLR4-MyD88 conf	BLA inhibitor ct	TLR9-MyD88 cf	BLA counter-1	TLR9 CHO tox	U2OS cAMP counter	MC4R antag conf	others
COC(=O)c1ccc(N2NC(=O)/C(=C/c3cc(OC)c(O)c(OC)c3)C2=O)cc1	4	0	1	-1	5	/	/	/	/	/	/	/	/
CCCCNC(=O)COC(=O)c1c2c(nc3ccccc13)/C(=C/c1cccs1)CC2	13	52*	/	5	48*	56*	50*	83*	43*	46	6	/	/	NOD2 RIPK2 conf=67*;BLA counter-2=77*
Cc1ccc(-n2c(Cl)c(Cl)nc(Cl)c2=O)cc1	46*	84*	/	-4	48*	27*	19	22	49*	40	99*	57*	55*
CCC(=O)Nc1ccc(Cl)c(NC(=S)NC(=O)c2ccco2)c1	-2	-10	2	-3	10	-4	/	/	/	/	/	/	/
CCCNC(=O)COC(=O)c1ccccc1C(=O)c1ccc(Cl)c([N+](=O)[O-])c1	22	38*	-6	2	17	26*	24	7	/	/	/	/	/	NOD2 RIPK2 conf=62*;BLA counter-2=11*
N#Cc1sc2nc(-c3cccs3)cc(-c3ccc(F)cc3)c2c1N	26	12	-2	35*	26*	26*	39*	63*	/	/	/	/	/	MC4R barr ag=19*;MOR DOR agonist=6
CC(=NCCN1CCNCC1)C1=C(O)CC(C)(C)CC1=O	4	4	-2	2	1	-11	/	/	/	/	/	/	/
Cc1noc(C)c1COC(=O)c1cnc(Cl)c(Cl)c1	30*	-9	-5	-3	-2	26*	19	5	/	/	/	13	33*
CNC(=O)c1cc(Oc2ccc(NC(=O)c3[nH]c(-c4ccccc4)c4c3C(=O)N(C)C4=O)cc2)ccn1	/	-3	/	/	/	/	/	/	/	/	/	/	/
CC(C)OC(=O)c1sc2nc(-c3ccccc3)ccc2c1N	7	24*	-4	9.5*	38*	49*	48*	77*	42*	45	8	/	/	NOD2 RIPK2 conf=64*;BLA counter-2=73*
C=CC[C@H](CC(=O)NCCO)C(=O)N[C@H](COC(=O)[C@H](CC=C)CC(=O)OC(C)(C)C)c1ccccc1	1	-10	-2	0	9	/	/	/	/	/	/	/	/
